Source: ChEMBL document CHEMBL4513216, “Probing the Open Global Health Chemical Diversity Library for Multistage-Active Starting Points for Next-Generation Antimalarials” (ACS Infect Dis, 2020)

Assay: Toxicity liver stage against HepG2, at 10uM
Type: cell-based
Set-up: test concentration 10 uM, cell line HepG2-A16-CD81EGFP
Settings: human, HepG2-A16-CD81EGFP cells; read-out: INHIBITION
Procedure, shortened: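 Uninfected HepG2-A16-CD81EGFP cells, 3 × 10^3 per well, 1536-well, plated on prespotted compound at 10 μM final, parasite-free screening media added to match infected plates; puromycin 10 μM positive, DMSO 0.5% negative; run in parallel with 48 h PbLuc assay at 37 °C, 5% CO2; viability by CellTiter-Glo luminescence, normalized to controls.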

SMILES | cytotoxicity at 10 µM [%]
Cc1cc(C)n(CC2CN(Cc3ccccn3)CCO2)n1 (stereo not given) | -3.89
CCOc1ccccc1C(=O)NCCC(O)c1ccoc1 (stereo not given) | -16.4
CS(=O)(=O)CCCN1CCN(C(C#N)c2ccccc2)CC1 (stereo not given) | -3.14
Cc1nc(CN2CCN(C(=O)CCc3ccco3)CC2)cs1 | -4.39
Cc1cccc(CN2CCC(c3nnsc3S(C)(=O)=O)CC2)c1 | 1.86
CCCn1ccc(C(=O)Nc2ccc3c(c2)C(C)(C)C(=O)N3C)n1 | 8.44
CN(C)S(=O)(=O)N1CCCC(c2cccc(Cc3ccccc3F)n2)C1 (stereo not given) | 40.4
COCCN1CC[C@@H]2OC(COCC(=O)N3CCCC3)CC[C@@H]21 (stereo not given in full) | -3.29
CC(C)N(C)Cc1cc(=O)n2c(n1)CN(C(=O)c1ccnnc1)CCC2 | 2.95
COC(=O)CCNC(=O)C1CC(=O)N(C2CCCC2)C1 (stereo not given) | -22.9
COc1ccnc(N2CCN(C(=O)N3CCOCC3)CC2)n1 | -1.64
Cc1ocnc1C(=O)N(C)[C@@H]1CC[C@@H](n2ccnc2C)[C@@H]1O | 0.642
CCn1nc(C)c2ncnc(NCC(=O)N3CCOCC3)c21 | 3.54
CN(C)C(=O)N1CCN(C(=O)c2ccn3ccnc3c2)CC1 | -5.02
Cc1ccc(-c2nnc(NC(=O)c3ccn(C)c(=O)c3)[nH]2)s1 | -1.15
COc1ccc(CC(=O)Nc2ccc3ncn(C(C)C)c(=O)c3c2)cc1 | 3.97
CC(=O)Nc1nc(C(=O)NC(C)c2ccc(F)c(F)c2)cs1 (stereo not given) | -5.39
Cc1cc(C)c(CNC(=O)N2CCCN(C(=O)C(C)C)CC2)c(C)c1 | 12.3
CCc1n[nH]c(C2CN(CC(=O)NCCc3ccsc3)CCO2)n1 (stereo not given) | -11
O=C(c1ccc(OCC2CC2)cc1)N1CCOCC1c1ncon1 (stereo not given) | 1.79
CCCNC(=O)Cn1c(-n2nc(C)cc2C)nc(CCC)cc1=O | 8.94
CC(C)(N)CN1CCC(c2nnc(CN3CCCC3)n2C2CC2)CC1 | 19.2
CCn1ncc2c1NC(=O)CC2c1cnc(-c2ccccn2)nc1 (stereo not given) | -7.76
CCOCCC(=O)N1CCN(CC(C)O)CC1 (stereo not given) | 6.7
COCCOCC1(CNC(=O)c2ccc(OC)cc2)C[C@@H](O)[C@@H](O)C1 (stereo not given in full) | 0.0221
Cc1nc(-c2ccnc(N3CCNCC3)n2)no1 | 2.63
Cc1ccc(-c2nc(CN3CCCC(Cn4cncn4)C3)cs2)o1 (stereo not given) | -22.2
CC(C)n1cnnc1CN(C)C(=O)c1cccnc1O | 2.1

SMILES | cytotoxicity at 10 µM [%]
Cc1ncc(CN2C[C@H]3CC(OCc4ccccc4)C[C@H]3C2)cn1 (stereo not given in full) | -24.3
O=S(=O)(C1CC1)N1CCC2(CN(c3ccccn3)C2)C1 | 5.25
CN(C(=O)Cc1c[nH]c2ccccc12)C1CCN(c2ccccn2)CC1 | 9.36
CC(C)=CCN1CCN(C(=O)COc2ccccc2)[C@H]2CS(=O)(=O)C[C@H]21 | -1.64
Cn1ccnc1C(=O)N1CCC2(CCN2CC2CC2)C1 (stereo not given) | 11.8
O=C(O)C1(Cc2ccccc2Cl)CCN(c2ncccc2F)CC1 | -12.3
CN(Cc1ccccc1)CC1CC2(CO1)CN(Cc1nccs1)C2 (stereo not given) | 8.88
Cc1ccc(CC(=O)N(C)CC2(O)CCN(c3ccccn3)C2)s1 (stereo not given) | -10.4
Cn1cccc1C(=O)N1CCc2onc(Cn3cccn3)c2C1 | -4.72
COc1cccc(SCC(=O)N2CCC(N3CCCC(O)C3)CC2)c1 (stereo not given) | -18.7
CC(=O)N1CCN(C(=O)NCc2ccc(Cl)s2)CC1 | -15.4
Cn1c(=O)c2c(n3ncnc13)NC(=O)CC2c1ccc(F)cc1 (stereo not given) | 5.64
Cc1ccc(-c2nccn2-c2ccc(OC3CCN(C)CC3)cc2)o1 | -10.4
Cc1cc(O)cc(=O)n1CCCC(=O)Nc1n[nH]c2cc(Br)ccc12 | -16.2
CNC(=O)N1CCC2(CC1)c1ncc(C)n1CCN2C | 5.22
CCc1[nH]ncc1C(=O)N1CCCC(n2ccnc2C)C1 (stereo not given) | -10.5
Cc1ccccc1C1CCCN(C(=O)c2c[nH]c(=O)c(Cl)c2)C1 (stereo not given) | -59.8
CN(C(=O)Cn1nc(-c2ccc(F)cc2)oc1=O)c1ccccc1 | -0.267
CNC(=O)[C@@H]1C[C@@H](N)CN1c1nnc(-c2ccccc2)s1 | -36
Cc1noc(C)c1C(=O)NCCc1cccs1 | 12
c1cnnc(N[C@@H]2CC[C@@H]3CN(Cc4ccc5[nH]ccc5c4)C[C@@H]32)c1 | -7.81
COc1ccc(CC(=O)NC2CCN(CC(F)F)CC2)cc1OC | -8.48
CCc1ccc(C(=O)N2CCCC2c2c(C)nn(C)c2OC)o1 (stereo not given) | 6.16
Cc1ccc(C(=O)NS(C)(=O)=O)cc1-n1cccc1 | -3.47
Cc1cc(N2CCC(n3cc(CN4CCC[C@@H]4CO)nn3)CC2)ccn1 | 4.9
Cn1cnc2c(-c3cccnc3)nc(C3CCN(S(C)(=O)=O)CC3)cc21 | -118
CC(Cn1cccn1)C(=O)N1CCC(NS(C)(=O)=O)CC1 (stereo not given) | -8.34
